# Test results as given in ChEMBL document CHEMBL1649199 (Antimicrob Agents Chemother, 2009).
# How the values were obtained:
# [1] = system: Plasmodium falciparum; test: Antimicrobial activity against Plasmodium falciparum IMT 9881 harboring Pfcrt, Pfmdr1, Pfmrp, and Pfnhe-1 polymorphisms assessed as growth inhibition after 48 hrs by scintillation counting; format: functional, organism-based; conditions: IMT 9881, 48 h
# In short: (§1)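 Sorbitol-synchronized (twice) culture-adapted strains were grown in type A+ human blood in RPMI 1640 with 10% human serum, 25 mM HEPES and 25 mM NaHCO3, at 37°C under 10% O2/5% CO2/85% N2. Rings (>95%) at 0.5% parasitemia and 1.5% hematocrit were exposed to drug, methanol then water, final 0.125–400 nM or 5.3–3,387 nM, with 1 μCi [3H]hypoxanthine for 48 h. IC50 from nonlinear regression versus drug-free controls.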
# [2] = system: Plasmodium falciparum; test: Antimicrobial activity against Plasmodium falciparum IMT 10354 harboring Pfcrt, Pfmdr1, Pfmrp, and Pfnhe-1 polymorphisms assessed as growth inhibition after 48 hrs by scintillation counting; format: functional, organism-based; conditions: IMT 10354, 48 h; in short: as §1
# [3] = system: Plasmodium falciparum; test: Antimicrobial activity against Plasmodium falciparum D6 harboring Pfcrt, Pfmdr1, Pfmrp, and Pfnhe-1 polymorphisms assessed as growth inhibition after 48 hrs by scintillation counting; format: functional, organism-based; conditions: D6, 48 h; in short: as §1
# [4] = system: Plasmodium falciparum; test: Antimicrobial activity against Plasmodium falciparum IMT 16332 harboring Pfcrt, Pfmdr1, Pfmrp, and Pfnhe-1 polymorphisms assessed as growth inhibition after 48 hrs by scintillation counting; format: functional, organism-based; conditions: IMT 16332, 48 h; in short: as §1
# [5] = system: Plasmodium falciparum; test: Antimicrobial activity against Plasmodium falciparum 3D7 harboring Pfcrt, Pfmdr1, Pfmrp, and Pfnhe-1 polymorphisms assessed as growth inhibition after 48 hrs by scintillation counting; format: functional, organism-based; conditions: 3D7, 48 h; in short: as §1
# [6] = system: Plasmodium falciparum; test: Antimicrobial activity against Plasmodium falciparum IMT 8425 harboring Pfcrt, Pfmdr1, Pfmrp, and Pfnhe-1 polymorphisms assessed as growth inhibition after 48 hrs by scintillation counting; format: functional, organism-based; conditions: IMT 8425, 48 h; in short: as §1
# [7] = system: Plasmodium falciparum; test: Antimicrobial activity against Plasmodium falciparum IMT 16116 harboring Pfcrt, Pfmdr1, Pfmrp, and Pfnhe-1 polymorphisms assessed as growth inhibition after 48 hrs by scintillation counting; format: functional, organism-based; conditions: IMT 16116, 48 h; in short: as §1
# [8] = system: Plasmodium falciparum; test: Antimicrobial activity against Plasmodium falciparum IMT 10500 harboring Pfcrt, Pfmdr1, Pfmrp, and Pfnhe-1 polymorphisms assessed as growth inhibition after 48 hrs by scintillation counting; format: functional, organism-based; conditions: IMT 10500, 48 h; in short: as §1
# [9] = system: Plasmodium falciparum; test: Antimicrobial activity against Plasmodium falciparum IMT 10336 harboring Pfcrt, Pfmdr1, Pfmrp, and Pfnhe-1 polymorphisms assessed as growth inhibition after 48 hrs by scintillation counting; format: functional, organism-based; conditions: IMT 10336, 48 h; in short: as §1
# [10] = system: Plasmodium falciparum; test: Antimicrobial activity against Plasmodium falciparum FCR3 harboring Pfcrt, Pfmdr1, Pfmrp, and Pfnhe-1 polymorphisms assessed as growth inhibition after 48 hrs by scintillation counting; format: functional, organism-based; conditions: FCR3, 48 h; in short: as §1
# [11] = system: Plasmodium falciparum; test: Antimicrobial activity against Plasmodium falciparum IMT 31 harboring Pfcrt, Pfmdr1, Pfmrp, and Pfnhe-1 polymorphisms assessed as growth inhibition after 48 hrs by scintillation counting; format: functional, organism-based; conditions: IMT 31, 48 h; in short: as §1
# [12] = system: Plasmodium falciparum; test: Antimicrobial activity against Plasmodium falciparum IMT Vol harboring Pfcrt, Pfmdr1, Pfmrp, and Pfnhe-1 polymorphisms assessed as growth inhibition after 48 hrs by scintillation counting; format: functional, organism-based; in short: as §1
# [13] = system: Plasmodium falciparum; test: Antimicrobial activity against Plasmodium falciparum IMT 6311 harboring Pfcrt, Pfmdr1, Pfmrp, and Pfnhe-1 polymorphisms assessed as growth inhibition after 48 hrs by scintillation counting; format: functional, organism-based; conditions: IMT 6311, 48 h; in short: as §1
# [14] = system: Plasmodium falciparum; test: Antimicrobial activity against Plasmodium falciparum IMT Bres harboring Pfcrt, Pfmdr1, Pfmrp, and Pfnhe-1 polymorphisms assessed as growth inhibition after 48 hrs by scintillation counting; format: functional, organism-based; in short: as §1
# [15] = system: Plasmodium falciparum; test: Antimicrobial activity against Plasmodium falciparum IMT L1 harboring Pfcrt, Pfmdr1, Pfmrp, and Pfnhe-1 polymorphisms assessed as growth inhibition after 48 hrs by scintillation counting; format: functional, organism-based; conditions: IMT L1, 48 h
# In short: (§2)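 Culture-adapted strains in RPMI 1640 with 10% human serum, 25 mM HEPES, 25 mM NaHCO3, type A+ blood, 10% O2/5% CO2/85% N2, 37°C; sorbitol-synchronized twice. Rings >95%, 0.5% parasitemia, 1.5% hematocrit; drug (methanol then water) final 0.125–400 nM or 5.3–3,387 nM. [3H]hypoxanthine 1 μCi/well at time zero, 48 h; freeze-thaw, harvest, scintillation; IC50 versus drug-free control by nonlinear regression of log dose-response.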
# [16] = system: Plasmodium falciparum; test: Antimicrobial activity against Plasmodium falciparum FCM29 harboring Pfcrt, Pfmdr1, Pfmrp, and Pfnhe-1 polymorphisms assessed as growth inhibition after 48 hrs by scintillation counting; format: functional, organism-based; conditions: FCM29, 48 h; in short: as §2
# [17] = system: Plasmodium falciparum; test: Antimicrobial activity against Plasmodium falciparum IMT K2 harboring Pfcrt, Pfmdr1, Pfmrp, and Pfnhe-1 polymorphisms assessed as growth inhibition after 48 hrs by scintillation counting; format: functional, organism-based; conditions: IMT K2, 48 h; in short: as §2
# [18] = system: Plasmodium falciparum; test: Antimicrobial activity against Plasmodium falciparum IMT A4 harboring Pfcrt, Pfmdr1, Pfmrp, and Pfnhe-1 polymorphisms assessed as growth inhibition after 48 hrs by scintillation counting; format: functional, organism-based; conditions: IMT A4, 48 h; in short: as §2
# [19] = system: Plasmodium falciparum; test: Antimicrobial activity against Plasmodium falciparum PA harboring Pfcrt, Pfmdr1, Pfmrp, and Pfnhe-1 polymorphisms assessed as growth inhibition after 48 hrs by scintillation counting; format: functional, organism-based; in short: as §2
# [20] = system: Plasmodium falciparum; test: Antimicrobial activity against Plasmodium falciparum W2 harboring Pfcrt, Pfmdr1, Pfmrp, and Pfnhe-1 polymorphisms assessed as growth inhibition after 48 hrs by scintillation counting; format: functional, organism-based; conditions: W2, 48 h; in short: as §1
# [21] = system: Plasmodium falciparum; test: Antimicrobial activity against Plasmodium falciparum IMT K4 harboring Pfcrt, Pfmdr1, Pfmrp, and Pfnhe-1 polymorphisms assessed as growth inhibition after 48 hrs by scintillation counting; format: functional, organism-based; conditions: IMT K4, 48 h; in short: as §1
# [22] = system: Plasmodium falciparum; test: Antimicrobial activity against Plasmodium falciparum IMT 9996 harboring Pfcrt, Pfmdr1, Pfmrp, and Pfnhe-1 polymorphisms assessed as growth inhibition after 48 hrs by scintillation counting; format: functional, organism-based; conditions: IMT 9996, 48 h; in short: as §1
# [23] = system: Plasmodium falciparum; test: Antimicrobial activity against Plasmodium falciparum IMT K14 harboring Pfcrt, Pfmdr1, Pfmrp, and Pfnhe-1 polymorphisms assessed as growth inhibition after 48 hrs by scintillation counting; format: functional, organism-based; conditions: IMT K14, 48 h; in short: as §1
# [24] = system: Plasmodium falciparum; test: Antimicrobial activity against Plasmodium falciparum ms4760-6 assessed as growth inhibition after 48 hrs by scintillation counting; conditions: ms4760-6, 48 h
# [25] = system: Plasmodium falciparum; test: Antimicrobial activity against Plasmodium falciparum ms4760-7 assessed as growth inhibition after 48 hrs by scintillation counting; conditions: ms4760-7, 48 h
compound,measurement,setting,value
C=C[C@H]1CN2CC[C@H]1C[C@H]2[C@H](O)c1ccnc2ccc(OC)cc12 [QUININE],IC50,[1],57 nM
same,IC50,[2],58 nM
same,IC50,[3],62 nM
same,IC50,[4],83 nM
same,IC50,[5],128 nM
same,IC50,[6],148 nM
same,IC50,[7],204 nM
same,IC50,[8],210 nM
same,IC50,[9],271 nM
same,IC50,[10],334 nM
same,IC50,[11],371 nM
same,IC50,[12],421 nM
same,IC50,[13],453 nM
same,IC50,[14],500 nM
same,IC50,[15],575 nM
same,IC50,[16],580 nM
same,IC50,[17],599 nM
same,IC50,[18],605 nM
same,IC50,[19],625 nM
same,IC50,[20],686 nM
same,IC50,[21],1030 nM
same,IC50,[22],1040 nM
same,IC50,[23],1310 nM
same,IC50,[24],582 nM
same,IC50,[25],764 nM
